In ChEMBL document CHEMBL1212837, “Benzo[b]thiophene-6-carboxamide 1,1-dioxides: inhibitors of human cancer cell growth at nanomolar concentrations” (2010):
Active and inactive are the calls of the source. The rule behind the calls is not given here.

What was measured:
[1] = test system: K562; experiment: Cytotoxicity against human K562 cells after 72 hrs by MTT assay; format: functional; settings: K562, 72 h
In short: (§1)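 Cells were grown in medium with 10% fetal calf serum, 2 mM L-glutamine, penicillin/streptomycin and 10 mM HEPES (pH 7.4). Compounds were made up as a 0.1 M DMSO stock and serially diluted in medium to five doses between 0.01 and 100. Exposure was 72 h at 37 °C in humidified 5% CO₂. Read-out was MTT colorimetric, giving GI50 as the concentration reducing growth by 50%.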

[2] = Cytotoxicity against human HTB-54 cells after 72 hrs by MTT assay; format: functional; settings: HTB-54, 72 h; in short: as §1
[3] = Cytotoxicity against human MEL-AC cells after 72 hrs by MTT assay; format: functional; in short: as §1
[4] = test system: HT-29; experiment: Cytotoxicity against human HT-29 cells after 72 hrs by MTT assay; format: functional; settings: HT-29, 72 h; in short: as §1
[5] = test system: CCRF-CEM; experiment: Cytotoxicity against human CCRF-CEM cells after 72 hrs by MTT assay; format: functional; in short: as §1
[6] = test system: HeLa; experiment: Cytotoxicity against human HeLa cells after 72 hrs by MTT assay; format: functional; in short: as §1
[7] = test system: CCRF-CEM; experiment: Cell cycle arrest in human CCRF-CEM cells assessed as accumulation at S phase after 24 hrs using propidium iodide staining by flow cytometry; format: functional, cell-based
In short: (§2)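 CCRF-CEM cells were seeded at 10⁶ cells/ml in complete medium and exposed to 2.5 µM for 24 h. Cells were pelleted (700 g, 6 min, 4 °C), washed in PBS and fixed in 70% ethanol at 4 °C for 20 min. They were then stained with PI (50 µg/ml) plus RNase at 37 °C for 30 min. DNA content was read by flow cytometry on 10,000 events to give phase percentages. Six independent experiments, duplicate wells, mean SD.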

[8] = test system: CCRF-CEM; experiment: Cell cycle arrest in human CCRF-CEM cells assessed as accumulation at S phase at 2.5 uM using propidium iodide staining by flow cytometry; format: functional, cell-based; settings: TDE = time-dependent effect; in short: as §2
[9] = test system: CCRF-CEM; experiment: Induction of apoptosis in human CCRF-CEM cells at 6 uM after 12 hrs using V-FITC and propidium iodide staining by flow cytometry; format: functional
In short: (§3)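 CCRF-CEM cells were incubated with compound for 12 to 48 h. Cells (5×10⁵) were pelleted, washed in PBS and stained with annexin V-FITC plus propidium iodide for 15 min at 4 °C in the dark. Phosphatidylserine-exposing (apoptotic) cells were counted by flow cytometry. Five independent experiments, duplicate wells, mean SD.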

[10] = test system: CCRF-CEM; experiment: Induction of apoptosis in human CCRF-CEM cells at 6 uM after 48 hrs using V-FITC and propidium iodide staining by flow cytometry; format: functional; in short: as §3
[11] = test system: CCRF-CEM; experiment: Cell cycle arrest in human CCRF-CEM cells assessed as accumulation at sub-G1 phase at 2.5 uM after 24 hrs using propidium iodide staining by flow cytometry; format: functional, cell-based; in short: as §2
[12] = test system: CCRF-CEM; experiment: Cell cycle arrest in human CCRF-CEM cells assessed as accumulation at S phase at 2.5 uM after 24 hrs using propidium iodide staining by flow cytometry; format: functional, cell-based; in short: as §2
[13] = test system: CCRF-CEM; experiment: Cell cycle arrest in human CCRF-CEM cells assessed as reduction of cell accumulation at G0/G1 phase at 2.5 uM after 24 hrs using propidium iodide staining by flow cytometry; format: functional, cell-based; in short: as §2
[14] = test system: CCRF-CEM; experiment: Induction of increase in ROS level in human CCRF-CEM cells at 2.5 uM after 24 hrs using CM-H2DCFDA fluorescent probe by flow cytometry; format: functional, cell-based
In short: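 CCRF-CEM cells at 1×10⁶ cells/ml were cultured with or without 2.5 µM for 24 h. Cells (2×10⁶) were then loaded with 1 µM CM-H₂DCFDA for 60 min at 37 °C and fluorescence was read by flow cytometry. Results are expressed as fold over untreated cells, with 4-HPR as the positive control. Two independent experiments, triplicate wells, mean SD.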

[15] = test system: CCRF-CEM; experiment: Induction of apoptosis in human CCRF-CEM cells at 2.5 uM after 24 hrs using V-FITC and propidium iodide staining by flow cytometry in presence of N-acetyl-cysteine

## O=S1(=O)C=Cc2ccc(S(=O)(=O)NCc3ccccc3)cc21
[1]
  GI50: 720 nM
[2]
  GI50: 700 nM
[3]
  GI50: 400 nM
[4]
  GI50: 840 nM
[5]
  GI50: 330 nM
[6]
  GI50: 10 nM
[7]
  Activity: Dose-dependent effect
[8]
  Activity: tde

## NC(=O)c1ccc2c(c1)S(=O)(=O)C=C2
[1]
  GI50: 7850 nM
[2]
  GI50: 220 nM
[3]
  GI50: 3520 nM
[4]
  GI50: 5190 nM
[5]
  GI50: 3550 nM
[6]
  GI50: 650 nM
[7]
  Activity: Dose-dependent effect
[8]
  Activity: tde

## COc1ccc(CCNC(=O)c2ccc3c(c2)S(=O)(=O)C=C3)cc1
[1]
  GI50: 2660 nM
[2]
  GI50: 640 nM
[3]
  GI50: 1320 nM
[4]
  GI50: 2080 nM
[5]
  GI50: 730 nM
[6]
  GI50: 40 nM
[7]
  Activity: Dose-dependent effect
[8]
  Activity: tde

## CCCCNC(=O)c1ccc2c(c1)S(=O)(=O)C=C2
[1]
  GI50: 2730 nM
[2]
  GI50: 90 nM
[3]
  GI50: 1420 nM
[4]
  GI50: 2320 nM
[5]
  GI50: 280 nM
[6]
  GI50: 80 nM
[7]
  Activity: Dose-dependent effect
[8]
  Activity: tde

## CN(Cc1ccccc1)S(=O)(=O)c1ccc2c(c1)S(=O)(=O)C=C2
[1]
  GI50: 38100 nM
[2]
  GI50: 400 nM
[3]
  GI50: 2300 nM
[4]
  GI50: 35000 nM
[5]
  GI50: 630 nM
[6]
  GI50: 10 nM
[7]
  Activity: Dose-dependent effect
[8]
  Activity: tde

## COc1ccc(NC(=O)c2ccc3c(c2)S(=O)(=O)C=C3)cc1
[1]
  GI50: 47 nM
[2]
  GI50: 2 nM
[3]
  GI50: 760 nM
[4]
  GI50: 350 nM
[5]
  GI50: 4 nM
[6]
  GI50: 3 nM
[9]
  Activity: 30.4%
[10]
  Activity: 83%
[11]
  Activity: Active
[12]
  Activity: Active
[13]
  Activity: Active
[7]
  Activity: Dose-dependent effect
[8]
  Activity: tde
[14]
  Activity: Active
[15]
  Activity: Active

## O=S1(=O)C=Cc2ccc(O)cc21
[1]
  GI50: 51100 nM
[2]
  GI50: 7530 nM
[3]
  GI50: 24000 nM
[4]
  GI50: 2040 nM
[5]
  GI50: 19200 nM
[7]
  Activity: Dose-dependent effect
[8]
  Activity: tde

## NS(=O)(=O)c1ccc2c(c1)S(=O)(=O)C=C2
[1]
  GI50: 29400 nM
[2]
  GI50: 5890 nM
[3]
  GI50: 7140 nM
[4]
  GI50: 8550 nM
[5]
  GI50: 2860 nM
[6]
  GI50: 2210 nM
[7]
  Activity: Dose-dependent effect
[8]
  Activity: tde

## COc1ccc(CCNS(=O)(=O)c2ccc3c(c2)S(=O)(=O)C=C3)cc1
[1]
  GI50: 6 nM
[2]
  GI50: 620 nM
[3]
  GI50: 1930 nM
[4]
  GI50: 220 nM
[5]
  GI50: 5 nM
[6]
  GI50: 120 nM
[7]
  Activity: Dose-dependent effect
[8]
  Activity: tde
